The results in this text go back to ChEMBL document CHEMBL2331324, “Synthesis and biological evaluation of guanidino analogues of roscovitine” (Eur J Med Chem, 2013).

In assay [1] the target is Aurora kinase A/B (Homo sapiens) (UniProt Q96GD4+O14965). Kind of assay: Activity at Aurora kinase A/B in human MCF7 cells assessed as histone H3 phosphorylation at Ser10 at 100 uM after 24 hrs by flow cytometry relative to untreated control. The format is cell-based. In outline:
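Flow cytometry on MCF7 cells exposed 24 h to 100 µM. About one million cells fixed in 90% methanol, rehydrated, and labelled with primary antibody to pH3 Ser10, then an Alexa Fluor 488 secondary. Alexa read at 488/525 nm (ex/em). The value is the fraction of pH3-positive cells in treated cultures divided by that in untreated control.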
On the technique in general: A flow cytometer gives signals particle by particle.

The subject of assay [2] is MCF7. Kind of assay: Cytotoxicity against human MCF7 cells assessed as inhibition of cell viability after 72 hrs by calcien AM dye based fluorescence analysis. The format is functional. The settings on record: MCF7, 72 h. In outline: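 MCF7 cells grown in DMEM with 10% FBS, 2 mM glutamine, penicillin and streptomycin at 37 °C and 5% CO2. About 10,000 cells per well, left 4 h, then a concentration range added in triplicate, DMSO ≤0.5% final. After 72 h, 1 µg/ml calcein AM (final) for 1 h; fluorescence read at 485/538 nm. Viability given as % of control; IC50 read graphically from dose-response curves; mean of ≥3 independent experiments.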

The target of assay [3] is Cyclin-dependent kinase 2/cyclin E1 (Homo sapiens, UniProt P24941). Kind of assay: Inhibition of recombinant CDK2/cyclin E (unknown origin) using histone H1 as substrate in presence of [gamma-33P]ATP. It counts as protein-complex assay.
Assay [4] has as its system MCF7. In words: Cell cycle arrest in human MCF7 cells assessed as accumulation of cells in G2+M phase at 100 uM after 24 hrs by propidium iodide staining based flow cytometry relative to untreated control. It counts as functional. The method, boiled down:
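Flow cytometry on MCF7 cells given 100 µM for 24 h. About one million cells fixed in 90% methanol and rehydrated. DNA stained with propidium iodide, read at 488/575 nm (ex/em). The value is the G2+M fraction of treated cells divided by the G2+M fraction of untreated control cells.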

The target of assay [5] is Cyclin-dependent kinase 1/cyclin B1 (Homo sapiens, UniProt P06493). In words: Inhibition of recombinant CDK1/cyclin B (unknown origin) using histone H1 as substrate in presence of [gamma-33P]ATP. It counts as protein-complex assay.
Cyclin-dependent kinase 1/cyclin B1, sequence (P06493 whole entry): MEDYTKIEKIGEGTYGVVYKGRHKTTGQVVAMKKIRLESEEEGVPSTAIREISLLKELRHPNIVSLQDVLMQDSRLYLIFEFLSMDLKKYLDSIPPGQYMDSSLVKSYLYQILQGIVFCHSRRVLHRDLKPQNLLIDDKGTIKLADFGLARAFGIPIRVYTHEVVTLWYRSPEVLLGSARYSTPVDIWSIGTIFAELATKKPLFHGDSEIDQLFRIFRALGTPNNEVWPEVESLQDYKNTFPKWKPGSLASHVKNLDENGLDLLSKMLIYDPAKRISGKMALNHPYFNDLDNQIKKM
Cyclin-dependent kinase 1/cyclin B1, sequence (P14635 whole entry, further chain): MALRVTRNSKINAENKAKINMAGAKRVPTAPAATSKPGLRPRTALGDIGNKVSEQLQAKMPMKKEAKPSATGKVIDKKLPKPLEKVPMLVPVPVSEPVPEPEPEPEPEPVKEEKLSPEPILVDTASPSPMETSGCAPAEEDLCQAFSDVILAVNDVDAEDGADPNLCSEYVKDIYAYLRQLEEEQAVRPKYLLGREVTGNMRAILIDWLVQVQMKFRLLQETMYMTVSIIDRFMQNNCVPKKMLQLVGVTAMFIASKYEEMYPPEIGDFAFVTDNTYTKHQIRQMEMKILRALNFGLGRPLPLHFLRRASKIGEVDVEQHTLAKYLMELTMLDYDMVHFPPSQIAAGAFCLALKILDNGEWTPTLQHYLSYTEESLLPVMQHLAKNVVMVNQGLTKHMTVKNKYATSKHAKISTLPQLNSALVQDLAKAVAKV
The subject of assay [6] is MCF7. Kind of assay: Ratio of compound IC50 to roscovitine IC50 for human MCF7 cells after 72 hrs by calcien AM dye based fluorescence analysis. It counts as functional.
The target of assay [7] is Cyclin-dependent kinase 2/cyclin E1 (Homo sapiens) (UniProt P24864+P24941). Kind of assay: Ratio of compound IC50 to roscovitine IC50 for recombinant CDK2/cyclin E (unknown origin). It counts as protein-complex assay.
The target of assay [8] is Cyclin-dependent kinase 1/cyclin B1 (Homo sapiens) (UniProt P06493+P14635). Kind of assay: Ratio of compound IC50 to roscovitine IC50 for recombinant CDK1/cyclin B (unknown origin). It counts as protein-complex assay.
Cyclin-dependent kinase 1/cyclin B1 (Homo sapiens), sequence (P06493 whole entry, looked up): as the sequence (P06493 whole entry) above
Cyclin-dependent kinase 1/cyclin B1 (Homo sapiens), sequence (P14635 whole entry, looked up): as the sequence (P14635 whole entry, further chain) above

Aurora kinase A/B (Homo sapiens), sequence (O14965 whole entry, looked up): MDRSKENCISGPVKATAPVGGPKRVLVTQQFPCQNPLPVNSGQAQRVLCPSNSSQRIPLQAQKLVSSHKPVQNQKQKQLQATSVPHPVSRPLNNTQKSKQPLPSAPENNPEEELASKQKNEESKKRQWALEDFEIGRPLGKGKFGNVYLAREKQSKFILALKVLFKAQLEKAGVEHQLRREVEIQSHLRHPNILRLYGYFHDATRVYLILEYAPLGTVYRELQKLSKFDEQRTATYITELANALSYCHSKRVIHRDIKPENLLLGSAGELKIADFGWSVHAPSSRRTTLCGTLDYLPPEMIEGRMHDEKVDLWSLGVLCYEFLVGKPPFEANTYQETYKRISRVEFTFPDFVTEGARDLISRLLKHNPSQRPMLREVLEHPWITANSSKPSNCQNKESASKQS
Aurora kinase A/B (Homo sapiens), sequence (Q96GD4 whole entry, looked up): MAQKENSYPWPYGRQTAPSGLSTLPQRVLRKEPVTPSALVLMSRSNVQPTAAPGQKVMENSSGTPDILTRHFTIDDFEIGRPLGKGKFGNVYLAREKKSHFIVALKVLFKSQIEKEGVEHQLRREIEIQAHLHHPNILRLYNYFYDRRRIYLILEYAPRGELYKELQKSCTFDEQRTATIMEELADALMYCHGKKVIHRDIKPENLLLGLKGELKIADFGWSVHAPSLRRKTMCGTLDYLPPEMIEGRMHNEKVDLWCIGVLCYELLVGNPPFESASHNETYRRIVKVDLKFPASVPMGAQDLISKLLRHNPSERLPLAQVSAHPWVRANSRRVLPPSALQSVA

On to `CC(C)[C@H](CO)Nc1nc(NC(=N)N)c2ncn(C(C)C)c2n1`, for which the figures for the Ratio (in assay [1]; in the assay on MCF7 [4]) were 0.13 and 2.3, respectively. For the same molecule, the half-inhibitory concentration (IC50) worked out at 10.5 µM with MCF7 [2], 0.14 µM in assay [3] and 2 µM in assay [5].
As for `CCn1cnc2c(N)nc(N)nc21`, the IC50 in the assay with MCF7 [2] was more than 100 µM; in assay [3], 7.9 µM; in assay [5], 37.5 µM. Further, the Ratio with MCF7 [4] is reported as 1.2.
On to `CC(C)n1cnc2c(NC(=N)N)nc(N)nc21`, for which the Ratio is 0.18 in assay [1] and 2 in the assay on MCF7 [4]. The figures for the “Ratio IC50” value (in the assay with MCF7 [6]; in assay [7]; in assay [8]) were 4, 5 and 5, respectively. Besides, the half-inhibitory concentration (IC50) in the assay with MCF7 [2] was 97.2 µM; in assay [3], 1.3 µM; in assay [5], 14.8 µM.
For `CC(C)n1cnc2c(NC(=N)N)nc(NC3CC3)nc21`, the Ratio in assay [1] is 0.17; in the assay on MCF7 [4] it was 2.4. Further, the half-maximal inhibitory concentration (IC50) is 5.4 µM in the assay on MCF7 [2], 0.5 µM in assay [3] and 6.4 µM in assay [5].
Turning to `N=C(N)Nc1nc(N)nc2c1ncn2CC(F)(F)F`, the half-inhibitory concentration (IC50) (with MCF7 [2]; in assay [3]; in assay [5]) was more than 100 µM each time. Further, in the assay on MCF7 [4], the Ratio is listed as 0.8.
Consider `CC(C)Cn1cnc2c(NC(=N)N)nc(N)nc21`, for which the Ratio in assay [1] turned out to be 7; in the assay on MCF7 [4], 3.5. The IC50 was 96.6 µM with MCF7 [2], 66.5 µM in assay [3] and more than 100 µM in assay [5].
In the case of `CC[C@H](N)COc1nc(NC(=N)N)c2ncn(C(C)C)c2n1`, the figures for the Ratio (in assay [1]; in the assay with MCF7 [4]) were 0.07 and 1.5, respectively. Moreover, the IC50 with MCF7 [2] amounted to 16.3 µM; in assay [3], 6.2 µM; in assay [5], 8.1 µM.
Take `CC(C)n1cnc2c(NC(=N)N)nc(NCCO)nc21`: the Ratio is 0.15 in assay [1] and 2.9 in the assay on MCF7 [4]. Besides, the half-maximal inhibitory concentration (IC50) with MCF7 [2] turned out to be 12.4 µM; in assay [3], 0.82 µM; in assay [5], 15.1 µM.
For `CC(C)[C@@H](CO)Nc1nc(NC(=N)N)c2ncn(C(C)C)c2n1`, the results for the Ratio (in assay [1]; in the assay on MCF7 [4]) were 0.09 and 1.8, respectively. Also, the IC50 was found to be 2.1 µM with MCF7 [2], 0.071 µM in assay [3] and 1.1 µM in assay [5].
As for `Cn1cnc2c(NC(=N)N)ncnc21`, the IC50 (with MCF7 [2]; in assay [3]; in assay [5]) was more than 100 µM each time. Also, the Ratio in the assay on MCF7 [4] is listed as 1.
`CN(C)c1nc(N)nc2c1ncn2CCN=[N+]=[N-]`: the IC50 (in the assay on MCF7 [2]; in assay [3]; in assay [5]) was more than 100 µM throughout. In the assay on MCF7 [4], the Ratio amounted to 1.
With `CC(C)n1cnc2c(NC(=N)N)nc(OC[C@@H]3CCCN3)nc21`, the Ratio is 0.8 in assay [1] and 1.7 in the assay on MCF7 [4]. For the same molecule, the half-maximal inhibitory concentration (IC50) in the assay with MCF7 [2] was more than 100 µM; in assay [3], 25.2 µM; in assay [5], more than 100 µM.
Turning to `CC[C@H](CO)Nc1nc(NCc2ccccc2)c2ncn(C(C)C)c2n1` [SELICICLIB], the 50% inhibitory concentration (IC50) with MCF7 [2] worked out at 20.2 µM.
Consider `Cn1cnc2c(NC(=N)N)nc(N)nc21`, for which the Ratio in assay [1] is 0.81; with MCF7 [4] it was 1.5. For the same molecule, the IC50 was more than 100 µM in the assay on MCF7 [2], 6.8 µM in assay [3] and 38.2 µM in assay [5].
Turning to `CC(C)n1cnc2c(NC(=N)N)nc(N3CCC[C@H]3CO)nc21`, the Ratio in assay [1] amounted to 0.11; in the assay on MCF7 [4], 1.7. For the same molecule, the IC50 was determined as 6.2 µM in the assay on MCF7 [2], 0.16 µM in assay [3] and 1.5 µM in assay [5].
As for `CCCn1cnc2c(NC(=N)N)nc(N)nc21`, the results for the Ratio (in assay [1]; in the assay on MCF7 [4]) were 6.71 and 4, respectively. Also, the half-maximal inhibitory concentration (IC50) came out at 36.5 µM with MCF7 [2], 10.7 µM in assay [3] and 55.9 µM in assay [5].
`CC[C@@H](N)COc1nc(NC(=N)N)c2ncn(C(C)C)c2n1`: the Ratio in assay [1] is 1.08; in the assay on MCF7 [4], 0.8. The half-inhibitory concentration (IC50) in the assay on MCF7 [2] was more than 100 µM; in assay [3], 13.3 µM; in assay [5], 47.6 µM.
Consider `[N-]=[N+]=NCCn1cnc2c(NC(=N)N)nc(N)nc21`, for which the IC50 in the assay on MCF7 [2] is more than 100 µM; in assay [3], 74.9 µM; in assay [5] it was more than 100 µM. The Ratio in the assay on MCF7 [4] is given as 1.4.
For `CCn1cnc2c(NC(=N)N)nc(N)nc21`, the results for the Ratio (in assay [1]; in the assay on MCF7 [4]) were 0.1 and 1.6, respectively. The “Ratio IC50” value with MCF7 [6] was 2; in assay [7] it was 5; in assay [8] it was 5. For the same molecule, the 50% inhibitory concentration (IC50) in the assay with MCF7 [2] stood at 54.3 µM; in assay [3], 1.7 µM; in assay [5], 12.6 µM.
`CC(C)n1cnc2c(NC(=N)N)nc(NCCCO)nc21`: the Ratio in assay [1] was determined as 0.18; in the assay on MCF7 [4], 2.5. The 50% inhibitory concentration (IC50) was 8.8 µM in the assay with MCF7 [2], 0.18 µM in assay [3] and 4.1 µM in assay [5].
`N=C(N)Nc1nc(N)nc2c1ncn2CCN`: the results for the IC50 (in the assay on MCF7 [2]; in assay [3]; in assay [5]) were more than 100 µM, more than 100 µM and more than 50 µM, respectively. The Ratio with MCF7 [4] came to 1.
In the case of `CC(C)n1cnc2c(NC(=N)N)nc(NCCCCCCO)nc21`, the Ratio came to 0.33 in assay [1] and 2 with MCF7 [4]. Besides, the IC50 in the assay with MCF7 [2] was found to be 5.2 µM; in assay [3], 1.6 µM; in assay [5], 4.2 µM.
As to `CC(C)n1cnc2c(N)nc(N)nc21`, the half-maximal inhibitory concentration (IC50) with MCF7 [2] was more than 100 µM; in assay [3], 22.2 µM; in assay [5], 64.9 µM. Moreover, the Ratio in the assay on MCF7 [4] was 0.9.
For `CC(C)[C@@H](N)COc1nc(NC(=N)N)c2ncn(C(C)C)c2n1`, the Ratio in assay [1] worked out at 0.39; with MCF7 [4], 2.1. The figures for the IC50 (with MCF7 [2]; in assay [3]; in assay [5]) were 79.4 µM, 8 µM and 15.6 µM, respectively.
`CC(C)[C@H](N)COc1nc(NC(=N)N)c2ncn(C(C)C)c2n1`: the Ratio is 0.09 in assay [1] and 1.7 in the assay with MCF7 [4]. The half-maximal inhibitory concentration (IC50) stood at 3.4 µM in the assay with MCF7 [2], 1.8 µM in assay [3] and 1.1 µM in assay [5].
On to `N=C(N)Nc1nc(N)nc2c1ncn2CCO`, for which the IC50 (in the assay on MCF7 [2]; in assay [3]; in assay [5]) was more than 100 µM throughout. Besides, in the assay with MCF7 [4], the Ratio is recorded as 0.9.
With `CC(C)n1cnc2c(NC(=N)N)nc(OC[C@H]3CCCN3)nc21`, the values for the IC50 (in the assay with MCF7 [2]; in assay [3]; in assay [5]) were more than 100 µM, 23.6 µM and 81.5 µM, respectively. In addition, the Ratio in the assay on MCF7 [4] was 1.3.
On to `CC(C)n1cnc2c(NC(=N)N)nc(N3CCC[C@@H]3CO)nc21`, for which the Ratio in assay [1] is 0.1; with MCF7 [4], 2. Besides, the figures for the half-maximal inhibitory concentration (IC50) (with MCF7 [2]; in assay [3]; in assay [5]) were 20.4 µM, 0.67 µM and 6.2 µM, respectively.

As usually defined, the IC50 is the concentration that inhibits the measured activity by half.
